{"source": "ChEMBL document CHEMBL1833854", "about": "“2,5-Disubstituted-1,3,4-oxadiazoles/thiadiazole as surface recognition moiety: design and synthesis of novel hydroxamic acid based histone deacetylase inhibitors” (Bioorg Med Chem Lett, 2011)", "key": {"Histone deacetylase 1": {"molecular_target": "Histone deacetylase 1 (Homo sapiens, UniProt Q13547)", "sequence (Q13547 whole entry)": "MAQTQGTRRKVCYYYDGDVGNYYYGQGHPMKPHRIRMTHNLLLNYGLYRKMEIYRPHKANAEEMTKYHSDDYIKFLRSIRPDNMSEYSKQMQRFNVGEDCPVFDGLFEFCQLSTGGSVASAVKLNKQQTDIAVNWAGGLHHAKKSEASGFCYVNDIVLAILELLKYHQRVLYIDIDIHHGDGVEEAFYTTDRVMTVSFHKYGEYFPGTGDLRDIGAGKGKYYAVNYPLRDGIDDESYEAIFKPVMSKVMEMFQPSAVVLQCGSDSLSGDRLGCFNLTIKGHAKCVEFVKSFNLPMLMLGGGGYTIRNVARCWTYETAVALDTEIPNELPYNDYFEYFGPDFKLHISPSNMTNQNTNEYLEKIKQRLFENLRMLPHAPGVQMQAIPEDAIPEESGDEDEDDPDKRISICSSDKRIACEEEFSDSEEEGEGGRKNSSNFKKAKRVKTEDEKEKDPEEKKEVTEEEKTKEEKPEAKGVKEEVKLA", "experiment": "Inhibition of HDAC1 by fluorescent activity assay"}, "HCT-116": {"test_system": "HCT-116", "experiment": "Antiproliferative activity against human HCT116 cells by MTT assay", "assay_type": "functional, cell-based"}, "[1]": {"experiment": "Antitumor activity against mouse EAC cells transplanted in Swiss albino mouse assessed as tumor weight inhibition in ascetic fluid at 0.2 mmol/kg, ip administered qd for 7 days measured on 8th day", "assay_type": "functional", "details": "Ehrlich, 168 h, read-out: GI", "how_it_was_run": "(§1)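 Ehrlich ascites carcinoma cells (9 days old) were taken from a donor mouse into sterile isotonic saline and adjusted to 10 × 10⁶ cells/mL. Mice received 0.1 mL per 10 g ip on day 0. Compound in PBS pH 7.2 (0.1 mL/10 g) was given ip on days 1–7 at 24-h intervals; controls received vehicle only. On day 8, after 6 h fasting, peritoneal cells were counted and ascitic fluid weight was taken from body weight before and after fluid removal.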"}, "[2]": {"experiment": "Antitumor activity against mouse EAC cells transplanted in Swiss albino mouse assessed as tumor cell inhibition in ascetic fluid at 0.2 mmol/kg, ip administered qd for 7 days measured on 8th day", "assay_type": "functional", "details": "Ehrlich, 168 h, read-out: GI", "how_it_was_run": "as §1"}, "[3]": {"experiment": "Antitumor activity against mouse EAC cells transplanted in Swiss albino mouse assessed as tumor weight inhibition in ascetic fluid at 1 mg/kg, ip administered qd for 7 days measured on 8th day", "assay_type": "functional", "details": "Ehrlich, 168 h, route intraperitoneal, read-out: GI", "how_it_was_run": "(§2)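 Swiss albino mice were inoculated ip on day 0 with 9-day-old Ehrlich ascites carcinoma cells from a donor mouse (10 × 10⁶ cells/mL in isotonic saline, 0.1 mL per 10 g). Mitomycin-C served as the standard at 1 mg/kg; controls received vehicle only. Mice were sacrificed on day 8 after 6 h without food and water. Peritoneal fluid cells were counted, and ascitic fluid weight came from body weight before and after draining the cavity.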"}, "[4]": {"experiment": "Antitumor activity against mouse EAC cells transplanted in Swiss albino mouse assessed as tumor cell inhibition in ascetic fluid at 1 mg/kg, ip administered qd for 7 days measured on 8th day", "assay_type": "functional", "details": "Ehrlich, 168 h, route intraperitoneal, read-out: GI", "how_it_was_run": "as §2"}}, "data": [{"smiles": "CN(C)c1ccc(-c2nnc(Nc3ncc(C(=O)NO)cn3)o2)cc1", "values": [{"measurement": "IC50", "setting": "Histone deacetylase 1", "result": 9, "unit": "nM"}, {"measurement": "IC50", "setting": "HCT-116", "result": 200, "unit": "nM"}, {"measurement": "inhibition in vivo at 200 µmol/kg", "setting": "[1]", "result": 55.5, "unit": "%"}, {"measurement": "inhibition in vivo at 200 µmol/kg", "setting": "[2]", "result": 56.8, "unit": "%"}]}, {"smiles": "CO[C@@]12[C@H](COC(N)=O)C3=C(C(=O)C(C)=C(N)C3=O)N1C[C@@H]1N[C@@H]12", "note": "[MITOMYCIN]", "values": [{"measurement": "inhibition in vivo at 1 mg/kg", "setting": "[3]", "result": 100, "unit": "%"}, {"measurement": "inhibition in vivo at 1 mg/kg", "setting": "[4]", "result": 100, "unit": "%"}]}, {"smiles": "CN(C)c1ccc(-c2nnc(Nc3ncc(C(=O)NO)cn3)s2)cc1", "values": [{"measurement": "IC50", "setting": "Histone deacetylase 1", "result": 11, "unit": "nM"}, {"measurement": "IC50", "setting": "HCT-116", "result": 200, "unit": "nM"}, {"measurement": "inhibition in vivo at 200 µmol/kg", "setting": "[1]", "result": 61.1, "unit": "%"}, {"measurement": "inhibition in vivo at 200 µmol/kg", "setting": "[2]", "result": 51.1, "unit": "%"}]}, {"smiles": "O=C(NO)c1cnc(Nc2nnc(-c3ccccc3)s2)nc1", "values": [{"measurement": "IC50", "setting": "Histone deacetylase 1", "result": 8, "unit": "nM"}, {"measurement": "IC50", "setting": "HCT-116", "result": 80, "unit": "nM"}, {"measurement": "inhibition in vivo at 200 µmol/kg", "setting": "[1]", "result": 14.2, "unit": "%"}, {"measurement": "inhibition in vivo at 200 µmol/kg", "setting": "[2]", "result": 29.5, "unit": "%"}]}, {"smiles": "O=C(NO)c1cnc(Nc2nnc(-c3ccc(Cl)cc3)s2)nc1", "values": [{"measurement": "IC50", "setting": "Histone deacetylase 1", "result": 10, "unit": "nM"}, {"measurement": "IC50", "setting": "HCT-116", "result": 160, "unit": "nM"}, {"measurement": "inhibition in vivo at 200 µmol/kg", "setting": "[1]", "result": 48.3, "unit": "%"}, {"measurement": "inhibition in vivo at 200 µmol/kg", "setting": "[2]", "result": 32, "unit": "%"}]}, {"smiles": "O=C(NO)c1cnc(Nc2nnc(-c3ccc(F)cc3)o2)nc1", "values": [{"measurement": "IC50", "setting": "Histone deacetylase 1", "result": 9, "unit": "nM"}, {"measurement": "IC50", "setting": "HCT-116", "result": 60, "unit": "nM"}, {"measurement": "inhibition in vivo at 200 µmol/kg", "setting": "[1]", "result": 24.1, "unit": "%"}, {"measurement": "inhibition in vivo at 200 µmol/kg", "setting": "[2]", "result": 16.4, "unit": "%"}]}]}
